Measurements published in ChEMBL document CHEMBL4152216, “Syntheses and anti-pancreatic cancer activities of rakicidin A analogues” (Eur J Med Chem, 2018).
pIC50: −log10 of the molar value.

Legend:
PaTu 8988t [1] = assay: Cytotoxicity against human PA-TU-8988T cells after 72 hrs under hypoxic condition by MTT assay; format: functional, cell-based
In short: (§1)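 PANC-1, PATU8988T and ASPC-1 cells were grown in DMEM with 10% FBS at 37 °C and 5% CO2, then seeded at 4000 cells/well. Compounds were added at various concentrations after 6 h. Normoxic plates stayed at 37 °C, 5% CO2. Hypoxic plates went into a chamber purged 10 min with 5% CO2/1% O2/94% N2, sealed, at 37 °C. After 72 h, MTT was added for 4 h, formazan dissolved in DMSO and read at 570 nm. IC50 is the mean ± SD of three independent experiments.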

PANC-1 [2] = assay: Inhibition of cancer stem cell population of human PANC1 cells assessed as CD24+/CD44+/ESA+ cell population level at 0.15 uM after 48 hrs by flow cytometric analysis (reference value: 1.7%); format: functional; design: scale not given: the % may be the effect or the level left
PANC-1 [3] = assay: Selectivity index, ratio of IC50 against human PANC1 cells under normoxic condition to IC50 for human PANC1 cells under hypoxic condition; format: functional
In short: (§2)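 Hypoxic selectivity index is IC50 (normoxia)/IC50 (hypoxia). Both IC50s come from the 72 h MTT assay in the same cell line, run under normoxia (37 °C, 5% CO2) or a sealed 1% O2/5% CO2/94% N2 chamber, each the mean of three independent experiments.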

PANC-1 [4] = assay: Cytotoxicity against human PANC1 cells after 72 hrs under hypoxic condition by MTT assay; format: functional, cell-based; settings: PANC-1, 72 h; in short: as §1
PANC-1 [5] = assay: Cytotoxicity against human PANC1 cells after 72 hrs under normoxic condition by MTT assay; format: functional, cell-based; settings: PANC-1, 72 h; in short: as §1
PaTu 8988t [6] = assay: Selectivity index, ratio of IC50 against human PA-TU-8988T cells under normoxic condition to IC50 for human PA-TU-8988T cells under hypoxic condition; format: functional; in short: as §2
ASPC1 [7] = assay: Cytotoxicity against human Aspc-1 cells after 72 hrs under hypoxic condition by MTT assay; format: functional, cell-based; settings: ASPC1, 72 h; in short: as §1
ASPC1 [8] = assay: Cytotoxicity against human Aspc-1 cells after 72 hrs under normoxic condition by MTT assay; format: functional, cell-based; settings: ASPC1, 72 h; in short: as §1
PaTu 8988t [9] = assay: Cytotoxicity against human PA-TU-8988T cells after 72 hrs under normoxic condition by MTT assay; format: functional, cell-based; in short: as §1
ASPC1 [10] = assay: Selectivity index, ratio of IC50 against human Aspc-1 cells under normoxic condition to IC50 for human Aspc-1 cells under hypoxic condition; format: functional; in short: as §2

Row | Structure (SMILES) | pIC50 (PaTu 8988t [1]) | Activity (PANC-1 [2]) [%] | Ratio IC50 (PANC-1 [3]) | pIC50 (PANC-1 [4]) | pIC50 (PANC-1 [5]) | Ratio IC50 (PaTu 8988t [6]) | pIC50 (ASPC1 [7]) | pIC50 (ASPC1 [8]) | pIC50 (PaTu 8988t [9]) | Ratio IC50 (ASPC1 [10])
1 | C=C1/C=C/C(=O)N(C)CC(=O)N[C@@H](CC(=O)NC)C(=O)O[C@@H]([C@H](C)CCCCCCCCCCCCCC)[C@H](C)C(=O)N1 | 7.22 | 0.33 | 4.44 | 7.42 | 6.77 | 4.42 | 7.34 | 6.30 | 6.59 | 10.98
2 | C#CCOC(=O)C[C@@H]1NC(=O)CN(C)C(=O)/C=C/C(=C)NC(=O)[C@@H](C)[C@H]([C@H](C)CCCCCCCCCCCC(C)C)OC1=O | 6.96 | 1.9 | 2.21 | 7.18 | 6.82 | 2.8 | 6.92 | 6.59 | 6.52 | 2.23
3 | C=C1/C=C/C(=O)N(C)CC(=O)N[C@@H]([C@H](O)C(=O)OC)C(=O)O[C@@H]([C@H](C)CCCCCCCCCCCC(C)C)[C@H](C)C(=O)N1 | 6.92 | 0.83 | 2.98 | 7.05 | 6.57 | 3.91 | 6.82 | 6.27 | 6.35 | 3.63
4 | CCCCCCCCCCCCCC[C@@H](C)[C@@H]1OC(=O)[C@H](CC(=O)NC2CC2)NC(=O)CN(C)C(=O)/C=C/C(CO[Si](c2ccccc2)(c2ccccc2)C(C)(C)C)NC(=O)[C@H]1C (stereo not given in full) | – | – | – | < 5.00 | < 5.00 | – | – | – | – | –
5 | C=C1/C=C/C(=O)N(C)CC(=O)N[C@@H](C)C(=O)O[C@@H]([C@H](C)CCCCCCCCCCCCCC)[C@H](C)C(=O)N1 | – | – | 4.04 | 6.57 | 5.96 | – | – | – | – | –
6 | CCCCCCCCCCCCCC[C@@H](C)[C@@H]1OC(=O)[C@H](CC(=O)NC2CC2)NC(=O)CN(C)C(=O)/C=C/[C@H](CO)NC(=O)[C@H]1C | – | – | – | < 5.00 | < 5.00 | – | – | – | – | –
7 | CC(=O)O[C@H]1C(=O)[C@@]2(C)[C@H]([C@H](OC(=O)c3ccccc3)[C@]3(O)C[C@H](OC(=O)[C@H](O)[C@@H](NC(=O)c4ccccc4)c4ccccc4)C(C)=C1C3(C)C)[C@]1(OC(C)=O)CO[C@@H]1C[C@@H]2O [PACLITAXEL] | – | 1.6 | – | – | – | – | – | – | – | –
8 | C=C1/C=C/C(=O)N(C)CC(=O)N[C@@H](CC(=O)OC(C)C)C(=O)O[C@@H]([C@H](C)CCCCCCCCCCCC(C)C)[C@H](C)C(=O)N1 | – | – | 2.6 | 6.15 | 5.74 | – | – | – | – | –
9 | C=C1/C=C/C(=O)N(C)C(C)C(=O)N[C@@H]([C@H](O)C(=O)OC)C(=O)O[C@@H]([C@H](C)CCCCCCCCCCCC(C)C)[C@H](C)C(=O)N1 (single isomer, unassigned; 1c) | 6.70 | – | 9.53 | 7.37 | 6.39 | 2.79 | 6.70 | 5.92 | 6.27 | 5.71
10 | COC(=O)C[C@@H]1NC(=O)CN(C)C(=O)/C=C/CNC(=O)[C@@H](C)[C@H]([C@H](C)CCCCCCCCCCCC(C)C)OC1=O | – | – | 0.76 | 4.55 | 4.68 | – | – | – | – | –
11 | C=C1/C=C/C(=O)N(C)CC(=O)N[C@@H](CC(=O)OCC)C(=O)O[C@@H]([C@H](C)CCCCCCCCCCCC(C)C)[C@H](C)C(=O)N1 | 6.96 | – | 2.43 | 7.13 | 6.74 | 2.89 | 6.82 | 6.55 | 6.49 | 1.85
12 | C=C1/C=C/C(=O)N(C)C(C)C(=O)N[C@@H]([C@H](O)C(=O)OC)C(=O)O[C@@H]([C@H](C)CCCCCCCCCCCC(C)C)[C@H](C)C(=O)N1 (single isomer, unassigned; 1d) | 6.42 | – | 8.34 | 7.10 | 6.18 | 2.86 | 6.40 | 5.49 | 5.96 | 7.87
13 | C=C1/C=C/C(=O)N(C)CC(=O)O[C@@H](CCCCCCCCCCCCC)[C@H](C)C(=O)[C@](C)(O)C(=O)NCC(=O)N1 | – | – | 43.33 | 7.82 | 6.19 | – | – | – | – | –
14 | C=C1/C=C/C(=O)N(C)CC(=O)N[C@@H](CC(=O)OC)C(=O)O[C@@H]([C@H](C)CCCCCCCCCCCCCC)[C@H](C)C(=O)N1 | 6.47 | 0.7 | 1.98 | 7.24 | 6.92 | 1.87 | 6.46 | 6.01 | 6.19 | 2.8
15 | C=C1/C=C/C(=O)N(C)CC(=O)N[C@@H](Cc2ccccc2)C(=O)O[C@@H]([C@H](C)CCCCCCCCCCCCCC)[C@H](C)C(=O)N1 | 6.19 | 1.6 | 3.76 | 6.92 | 6.37 | 2.14 | 6.22 | 5.85 | 5.85 | 2.4
16 | C=C1/C=C/C(=O)N(C)CC(=O)N[C@@H](C(C)C)C(=O)O[C@@H]([C@H](C)CCCCCCCCCCCCCC)[C@H](C)C(=O)N1 | – | – | 3 | 6.46 | 6.00 | – | – | – | – | –
17 | C=C1/C=C/C(=O)N(CCCCCC)CC(=O)N[C@@H]([C@H](O)C(=O)OC)C(=O)O[C@@H]([C@H](C)CCCCCCCCCCCC(C)C)[C@H](C)C(=O)N1 | – | – | >7.11 | 5.15 | < 4.30 | – | – | – | – | –
18 | C=C1/C=C/C(=O)N(C)CC(=O)N[C@@H](CC(=O)OC)C(=O)O[C@@H]([C@H](C)CCCCCCCCCCCC(C)C)[C@H](C)C(=O)N1 | 7.14 | 1.2 | 2.36 | 7.32 | 6.96 | 5.03 | 6.22 | 6.44 | 6.44 | 0.59
19 | C=C1/C=C/C(=O)N(CC(F)(F)F)CC(=O)N[C@@H]([C@H](O)C(=O)OC)C(=O)O[C@@H]([C@H](C)CCCCCCCCCCCC(C)C)[C@H](C)C(=O)N1 | – | – | 1.72 | 5.82 | 5.60 | – | – | – | – | –
20 | C=C1/C=C/C(=O)N(C)CC(=O)N[C@@H]([C@H](O)C(=O)OCC)C(=O)O[C@@H]([C@H](C)CCCCCCCCCCCC(C)C)[C@H](C)C(=O)N1 | 6.92 | – | 2.33 | 7.17 | 6.80 | 3.25 | 6.74 | 6.32 | 6.42 | 2.64
21 | C=C1/C=C/C(=O)N(C)CC(=O)N[C@@H](CCC(=O)OC)C(=O)O[C@@H]([C@H](C)CCCCCCCCCCCCCC)[C@H](C)C(=O)N1 | – | – | 3.54 | 6.52 | 5.96 | – | – | – | – | –
